High-throughput results (PubChem)
Sampled rows, rich in hits. Any-hit rate of the full collection: about 1.8%.
CSN deneddyl inh: inhibitors of CSN-mediated cullin deneddylation, primary screen, biochemical, fluorescence polarization, uHTS; COP9 signalosome complex subunit 5 (Homo sapiens), Q92905; Purified CSN, SCF-Nedd8-OG deneddylation; inhibition, % at 12.5 µM; 360,000 compounds, 0.38% hits;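 active = pattern-corrected inhibition above about 35%, with an unprinted fluorescence ratio check between 0.5 and 1.5, limit read from the data, passing the limit was not always enough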
Target sequence (Q92905 whole entry, looked up, one chain of several): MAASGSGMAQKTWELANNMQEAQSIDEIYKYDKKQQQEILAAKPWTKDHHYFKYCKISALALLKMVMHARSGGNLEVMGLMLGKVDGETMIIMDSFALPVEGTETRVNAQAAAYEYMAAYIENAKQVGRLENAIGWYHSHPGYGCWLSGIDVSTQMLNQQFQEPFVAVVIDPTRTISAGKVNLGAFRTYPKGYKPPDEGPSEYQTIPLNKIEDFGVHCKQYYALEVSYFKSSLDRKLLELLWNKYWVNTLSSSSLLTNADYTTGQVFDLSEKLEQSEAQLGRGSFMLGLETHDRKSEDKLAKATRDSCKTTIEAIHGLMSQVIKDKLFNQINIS
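Detection – fluorescence polarization · System – HEK293T-derived human Csn5 enzyme · Controls – substrate-only high control, full reaction low control · Timing – 90 min, room temperature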
SENP1 FRET inh: human SENP1 catalytic domain inhibitors, primary screen, biochemical, FRET, uHTS | inhibition, % at 10 µM | 360,000 compounds, 0.21% hits | recombinant SENP1 catalytic domain, CyPet-SUMO1-YPet FRET cleavage;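 active = inhibition at least 30% at 10 µM, raw YFP signal under a set limit, fluorescence ratio 0.5 to 1.5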
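material = recombinant human SENP1 catalytic domain, His6-tagged | quantity = 20 pM enzyme | reagent = 25 nM SUMO1 FRET substrate | compound dosing = 10 µM single point, 0.5% DMSO | timing = 50 min enzyme reaction, room temperature, light-protected | detection = FRET, CFP and YFP emission | control set = no-enzyme low, enzyme-DMSO high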
HNF4A DNA FP: change in binding of human HNF4A to DNA, primary screen, biochemical, fluorescence polarization, FITC-DNA; Hepatocyte nuclear factor 4-alpha (Homo sapiens), P41235; 1 h; activity change, % at 10 µM; 360,000 compounds, 0.3% hits; in the data active = activity change above about 30%, passing the limit was not always enough
UBC9 SUMO inh: inhibitors of in vitro SUMOylation cascade, primary screen, biochemical, HTRF, uHTS | HTRF SUMOylation assay, SAE1/SAE2 + UBC9 | inhibition, % at 35 µM | 290,000 compounds, 0.36% hits; in the data active = inhibition above about 50%, passing the limit was not always enough
Target sequence (P63279 whole entry, looked up): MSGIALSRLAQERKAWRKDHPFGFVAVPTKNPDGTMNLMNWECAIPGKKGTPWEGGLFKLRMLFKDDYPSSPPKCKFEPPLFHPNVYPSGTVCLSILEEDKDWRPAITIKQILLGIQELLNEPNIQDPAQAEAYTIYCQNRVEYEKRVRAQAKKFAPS
Rpn11 inh: Rpn11 (PSMD14) deubiquitinase inhibitors, primary screen, biochemical, fluorescence polarization, uHTS; 26S proteasome non-ATPase regulatory subunit 14 (Homo sapiens), O00487; human 26S proteasome, Ub4-pepOG fluorescence polarization; 20S core pre-blocked with epoxomicin; calls only at 20 µM; 360,000 compounds, 0.59% hits;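 active = inhibition at 20 µM, scaled to each plate's controls, above about 33%, limit read from the data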
TPT1 inhibitor: Candida albicans TPT1 enzyme inhibitors, primary screen, biochemical, fluorescence polarization; tRNA 2'-phosphotransferase TPT1 (Candida albicans SC5314); recombinant caTPT1, FP RNA substrate dephosphorylation; inhibition, % at 5 µM; 300,000 compounds, 0.81% hits; AID 1962, 2009;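 active = inhibition above the mean of all tested compounds plus 3 SD, set per screening campaign, cut at about 24% in these data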
Each line names hits and unclear results; the compound was inactive in the other large screens.

C#CCOCCOCCOCCNc1nc(N2CCN(C(=O)CCCCCCCCCCNC(=O)[C@H]([C@@H](C)CC)n3cc(CCCCCN)nn3)CC2)nc(N2CCN(C(=O)CCCCCCCCCCNC(=O)[C@H]([C@@H](C)CC)n3cc(CCCCN=C(N)N)nn3)CC2)n1	CSN deneddyl inh 116, Rpn11 inh active (no result: UBC9 SUMO inh)
COc1nc(Oc2ccc(C(=O)OCC(N)=O)cc2)nc(N(C)C)n1	none
O=C(Nc1ccccc1O)c1cc(S(=O)(=O)N2CCOCC2)c(Cl)cc1Cl	UBC9 SUMO inh 60
O=C(Nc1ccc(F)cc1)Oc1ccc[nH]c1=O	UBC9 SUMO inh 99
COc1cccc(CNC(=O)CCCc2c[nH]c3ccccc23)c1	none
Cc1ccc(NS(=O)(=O)Cc2ccccc2)nc1	none
N=C1CCC(=N)c2c1c(O)c1ccccc1c2O	UBC9 SUMO inh 63
CCCSc1nc(C)c(-c2csc(C(C#N)=C3CCCC3)n2)cc1C#N	CSN deneddyl inh 45
COc1ccc(/C=C(\C#N)C(=O)N2CCOCC2)cc1Br	none
CC(=O)Nc1cc(-c2cccc(C(=O)NCCN(C)C)c2)cn2c(-c3ccc(F)c(Cl)c3)cnc12	CSN deneddyl inh 82 (no result: UBC9 SUMO inh, TPT1 inhibitor)
CCCCC(CC)Cn1c(N)c(C#N)c2nc3ccccc3nc21 (stereo not given)	none
CN(C)c1ccc(/C=C(\C#N)C(=O)NCc2ccco2)cc1	TPT1 inhibitor 42.5 (no result: CSN deneddyl inh, SENP1 FRET inh, HNF4A DNA FP, Rpn11 inh)
COCCn1cnc2c1c(=O)n(CC(=O)Nc1cc(C)on1)c(=O)n2Cc1ccccc1	none
CCOc1ccc(NC(=S)NNc2ccnc3cc(Cl)ccc23)cc1	none
Cc1cc(/C=C(\C#N)C(=O)N2CCOCC2)c(C)n1C1CCCC1	CSN deneddyl inh 110
Cc1cccc(NC(=O)CSc2cccc3cccnc23)c1C	none
CC1(C(=O)NCc2ccccc2)CN(S(C)(=O)=O)CC(=O)N1CCCN1CCOCC1 (stereo not given)	none (no result: UBC9 SUMO inh, Rpn11 inh, TPT1 inhibitor)
COc1cccc(NC(=O)Nc2cccnc2)c1	none
Clc1nnc2ccc(-c3ccccc3)nn12	CSN deneddyl inh 54
O=C(c1[nH]c(C(F)(F)F)nc1-c1ccccc1)N1CCN(CCN2CCOCC2)CC1	none (no result: UBC9 SUMO inh, TPT1 inhibitor)
CCCCCC#CCC#CCC#CCC#CCCCC(=O)O	UBC9 SUMO inh 58 (no result: CSN deneddyl inh, SENP1 FRET inh, HNF4A DNA FP, Rpn11 inh)
COC(=O)c1cc(O)cc(OC)c1Oc1cc(C)cc(O)c1C(=O)O	CSN deneddyl inh 41 (not shown: UBC9 SUMO inh, Rpn11 inh)
COc1cc(NC(=O)c2cccs2)c(OC)cc1NC(=O)CCC(=O)Nc1cccc2ncccc12	none
CCOC(=O)/C=c1\s/c(=C(\C#N)C(N)=O)n(-c2ccccc2)c1=O	none
COc1ccccc1-c1ccc(/C=C2/C=C(C)OC2=O)o1	none
N#Cc1c(N)sc(=S)c2c1CCN(Cc1ccccc1)C2	UBC9 SUMO inh 67 (no result: CSN deneddyl inh, SENP1 FRET inh, HNF4A DNA FP, Rpn11 inh)
O=C1Nc2ccc(S(=O)(=O)NCc3ccccn3)c3cccc1c23	none (no result: TPT1 inhibitor)
CCN(CC)CCNS(=O)(=O)c1ccc2c3c(cccc13)C(=O)N2	UBC9 SUMO inh 57.7
CCCN1C(=O)/C(=C/c2c(NCCCOCC)nc3c(C)cccn3c2=O)SC1=S	CSN deneddyl inh 38, HNF4A DNA FP 50, Rpn11 inh active (no result: TPT1 inhibitor)
CN1C(=O)/C(=C/C=C2\SCCN2C)SC1=S	none (no result: CSN deneddyl inh, SENP1 FRET inh, HNF4A DNA FP, Rpn11 inh, TPT1 inhibitor)
CC(C)[C@H]1CN=C2N(C[C@H](C)NC(=O)CCC3CCCCC3)[C@H](Cc3ccc(O)cc3)CN21	CSN deneddyl inh 74
COC(=O)C1=C(C)N(C)C(=O)NC1c1cc2c(cc1[N+](=O)[O-])OCO2 (stereo not given)	UBC9 SUMO inh 66
CCOC(=O)C1=CN(Cc2cccc(F)c2)S(=O)(=O)N(C)C1c1ccccc1 (stereo not given)	CSN deneddyl inh 103 (no result: UBC9 SUMO inh, TPT1 inhibitor)
